The data set relates to MS2 coat protein. Kind of data set: apparent Kd, MS2 coat protein; higher = weaker binding; RNA-MaP array; tryptophan 2.4 mM where present. The essentials:
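Designs were transcribed by stalled E. coli RNA polymerase on Illumina sequencing-chip clusters. They were titrated with SNAP-549-labelled MS2 coat protein from 0.7 or 1.5 nM, doubling to 3 µM, without and then with constant ligand. Buffer: 100 mM Tris-HCl pH 7.5, 80 mM KCl, 4 mM MgCl2, BSA, DTT, yeast tRNA, Tween-20. Green signal was normalised to red-channel RNA signal and control-cluster median Fmax. Apparent Kd is the median of filtered per-cluster binding-curve fits.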

Where [1] appears, read: designed as: ON switch for tryptophan, no ligand.
Setting [2] is: ligand present: tryptophan, designed as: ON switch for tryptophan.
[3] abbreviates: designed as: OFF switch for tryptophan, no ligand.
[4] abbreviates: ligand present: tryptophan, designed as: OFF switch for tryptophan.

Take “AGCCACUCGAGUGAUCCUCACGAGUGGCAACGAGGACCGGUACGGCCGCCACUCGAAUAACAUGAGGAUCACCCAUGUUUAUAAU”: the apparent Kd (as a rule, the concentration giving half-maximal binding under the conditions of the assay) is, setting by setting: under setting [1], 93.2 nM; under setting [2], 96.2 nM.
For “GCAUCCUAGUCGGCCGCCACUGCAACAUGAGGAUCACCCAUGUCUGUAUGUGAUCCAUGCAGUAGCAGGACCGGGACUAGGAUGC”, the “apparent Kd” value by setting is: under setting [1], 501 nM; under setting [2], 130 nM.
Consider “ACCUGCGUUUGUUUCUUUCUGACGCAGGUUCGAGGACCGGUACGGCCGCCACUCGGACAUGAGGAUCACCCAUGUUUGAAAUGGG”, for which the “apparent Kd” value came to 253 nM under setting [3] and 227 nM under setting [4].
As for “AAUAAUAGGUGAUCCUGACGAGUGGCAUAACGAGGACCGGUACGGCCGCCACUCGAACAUGAGGAUCACCCAUGUAGCCACUCGA”, the “apparent Kd” value amounted to 312 nM under setting [1] and 393 nM under setting [2].
Take “CCUAUGCAGUCGGCCGCCACUGAGUCCUCAAUAAUAAAUUAAUAAACAUGAGGAUCACCCAUGUACAGGACCGGGACUGUAUAGG”: the “apparent Kd” value amounted to 314 nM under setting [3] and 373 nM under setting [4].
Consider “AACAUGAGGAUCACCCAUGUUCUCGUGUACCGAGGACCGGUACGGCCGCCACUCGGUUCUCGCGAGGAUGGUCAAAGACUAUCCA”, for which the “apparent Kd” value under setting [1] was 19.1 nM and the “apparent Kd” value under setting [2] is 16 nM.
As for “AGAUUCGACACGGCCGCCACUUGUGGUGGAUUAUCCUAUGUCGAACAUGAGGAUCACCCAUGUACAAGGACCGGGUGUUGAGUCU”, the “apparent Kd” value runs as follows: under setting [3], 401 nM; under setting [4], 119 nM.
Take “CUAAUUAAAUCGGCCGCCACUUACUCAUGAGGUAACAACAUGAGGAUCACCCAUGUUUGAGGAUCAAGGACCGGGAUUUAAUUAG”: the “apparent Kd” value under setting [1] was found to be 28.9 nM and the “apparent Kd” value under setting [2] was determined as 18.2 nM.
The like results for “AUGGUCGACGAUCUGCGAAAAGCAGAUCGACGAGGACCGGUACGGCCGCCACUCGUGUUUAUUUAACAUGAGGAUCACCCAUGUA” were, in that order, 80.2 nM and 22.3 nM.
For “GAUAUGGAAACAUGUCAGAUCCUUACCGGUCGAGGACCGGUACGGCCGCCACUCGGAAAUAUUGUACAUGAGGAUCACCCAUGUA”, the “apparent Kd” value reads like this: under setting [3], 13.7 nM; under setting [4], 14.5 nM.
Consider “CUAUAUUUAUCGGCCGCCACUUACUCAUGAGGUAACAACAUGAGGAUCACCCAUGUUUGAGGAUCAAGGACCGGGAUAAAUAUAG”, for which the “apparent Kd” value is, setting by setting: under setting [1], 27.8 nM; under setting [2], 16.3 nM.
The matching figures for “CGAUAUAUAGCGGCCGCCACUUACUCAUGAGGUAACAACAUGAGGAUCACCCAUGUUUGAGGAUCAAGGACCGGGCUAUGUAUCG”: 27.4 nM and 18 nM.
The matching figures for “CUAUGUAUAUAUGCGAAAGCUACGUGUUGACGAGGACCGGUACGGCCGCCACUCGACAUGAGGAUCACCCAUGUAAUAUAUAUAG”: 200 nM and 62.7 nM.
The like results for “UCGUUUUAGUCGGCCGCCACUGUAUGCAUGUUUAACAUGAGGAUCACCCAUGUCCCGUACUAUAACAGGACCGGGACGUAAUAGA” were, in that order, 168 nM and 100 nM.
For “CUAUAUAUAGCGGCCGCCACUUACUCAUGAGGUAACAACAUGAGGAUCACCCAUGUUUGAGGAUCAAGGACCGGGCUAUAUAUAG”, the “apparent Kd” value amounted to 28.2 nM under setting [1] and 16.7 nM under setting [2].
For “GGAUAGGACACGGCCGCCACUGCCUAGGAUACUAGCAACAUUUGGGUACAUGAGGAUCACCCAUGUAGGACCGGGUGUCCUAUCG”, the “apparent Kd” value runs as follows: under setting [3], 49.2 nM; under setting [4], 53.9 nM.
With “GAGUAGUAGACGGCCGCCACUAAACAUGAGGAUCACCCAUGUAGUGAUCCGUUACCUAGCGUAGAUAGGACCGGGUCAGAUAGUA”, the “apparent Kd” value turned out to be 26 nM under setting [3] and 29.2 nM under setting [4].
Regarding “CUACAUUUGUAGAAACCGGUCAACAAUAAUCGAGGACCGGUACGGCCGCCACUCGAUGUGAAAUACACAUGAGGAUCACCCAUGU”, the “apparent Kd” value reads like this: under setting [1], 15.9 nM; under setting [2], 16.9 nM.

(Values after the EternaBench riboswitch data.)
